# Screens as filed in PubChem.
# In the library only some 2.5% were active in any assay of this set; here they are far more common.
# Insulin prom up: MIN6 insulin promoter up-regulation | z-score at 5 µM | actives 0.3% (n = 190,000) | MIN6 insulin promoter-GFP reporter, high-content imaging; hits give high values;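 active = z-score above 3 at 5 µM with at least 500 cells counted in the well; inconclusive = wells under 500 cells, flagged as cytotoxic or low count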
# NPY-Y1 PAM-ag: potentiates or activates human NPY-Y1 receptor; NPY-Y1 expressing cells, potentiator/agonist activation; P25929; AID 1304; activation, % at 3.6 µM; actives 0.37% (n = 220,000); in the data active = activation above about 33%, passing the limit was not always enough;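 also: cells stimulated with NPY at EC10 then isoproterenol at EC100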
# Target sequence (P25929 whole entry, looked up): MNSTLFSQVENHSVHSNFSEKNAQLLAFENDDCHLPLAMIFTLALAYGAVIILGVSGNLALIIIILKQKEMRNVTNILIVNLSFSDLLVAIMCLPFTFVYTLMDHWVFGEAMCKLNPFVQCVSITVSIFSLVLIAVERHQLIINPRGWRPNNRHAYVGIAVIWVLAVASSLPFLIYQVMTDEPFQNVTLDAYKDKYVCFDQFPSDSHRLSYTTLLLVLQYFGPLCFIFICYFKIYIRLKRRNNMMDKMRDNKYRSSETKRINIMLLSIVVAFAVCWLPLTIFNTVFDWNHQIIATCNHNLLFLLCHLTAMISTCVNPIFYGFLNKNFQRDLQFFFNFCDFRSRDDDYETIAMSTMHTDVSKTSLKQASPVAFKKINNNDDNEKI
# NPY Y2 blocker: blocks the human neuropeptide Y Y2 receptor; inhibition, % at 2.7 µM; P49146; AID 793; actives 0.99% (n = 140,000); NPY-Y2 expressing cells, antagonist mode; in the data active = inhibition above about 17%
# NPY-Y1 antag: NPY-Y1 (human) receptor antagonism; P25929; actives 1% (n = 200,000); HEK293-CNG Y1 cells, membrane potential fluorescence; NPY at EC95, then isoproterenol; inhibition, % at 3.6 µM;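 active = inhibition above the campaign mean inhibition of all tested compounds plus 3 SD, cut at about 20% in these data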
#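 Test system – HEK293 Y1/CNG channel cell line · Also added – NPY agonist 25 nM, then isoproterenol 1 µM plus Ro 20-1724 25 µM · Compound dosing – one concentration, 3.6 µM, in 0.4% DMSO · Schedule – compound incubation 1 h at room temperature, readout 45 min post-stimulation · Technique – fluorescence, membrane potential probe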
# NPY-Y2 PAM-ag: human NPY-Y2 potentiation or agonism, primary screen; cells expressing NPY-Y2, potentiator/agonist read-out; activation, % at 3.6 µM; actives 0.45% (n = 220,000); in the data active = activation above about 27%;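 also: cells stimulated with NPY near EC25 plus isoproterenol at EC100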
# Insulin prom inh: TRM-6 insulin promoter activity inhibition | actives 0.9% (n = 130,000) | inhibition, % at 2 µM | TRM-6 cells (human fetal islet line), insulin promoter-eGFP reporter, imaging; reporter expression induced with tamoxifen | AID 1273;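 active = inhibition above the mean plus 3 SD, with well images judged a real hit on visual review, cut at about 60% in these data, passing the limit was not always enough; inconclusive = inhibition over the cutoff but images rejected on review; inactive = inhibition not above the cutoff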
# A number is an active result; n = inactive; u = inconclusive; x = no result shown.
SMILES,Insulin prom up,NPY-Y1 PAM-ag,NPY Y2 blocker,NPY-Y1 antag,NPY-Y2 PAM-ag,Insulin prom inh
COC(=O)C1=C(C)N(Cc2cccnc2)C(=O)/C1=C\c1sccc1C,n,n,x,n,n,x
CCO[C@H]1OC(C(=O)NCc2ccccc2)=C[C@@H](c2ccc(C(F)(F)F)cc2)[C@@H]1CCCO,n,37,x,n,n,x
CCOc1ccc(NC(=S)N(CCOC)C(C)c2cccnc2)cc1 (configuration not stated),n,n,x,n,n,x
CN(C)c1ccc(/C=C2\SC(=O)N(CCc3nnc(N)s3)C2=O)cc1,3.27,n,x,x,n,x
COc1ccc2sc(N(CCN(C)C)C(=O)/C=C/c3cccs3)nc2c1,n,42,x,n,41,n
Cc1ccccc1Cn1ccc(NC(=O)c2nn(C)cc2[N+](=O)[O-])n1,x,n,n,n,n,85
CC(/C=N/NC(=O)Cc1cccn1C)=C\c1ccccc1,n,n,n,n,n,75.0
CS(=O)(=O)N(CC(=O)NCc1ccccc1)C1CCCCC1,x,n,n,n,n,n
CCOC(=O)N1CCC(n2c(SCC(=O)NCCC3=CCCCC3)nc3ccccc3c2=O)CC1,n,n,19,36,n,x
CCOC(=O)c1[nH]c2ccccc2c1NC(=S)Nc1cc(C)ccc1C,n,n,n,n,n,76
CCN(CC)C(=O)c1sc2c(c1C)c(=O)n(-c1ccc(C)c(C)c1)c(=O)n2CC(=O)NCC1CCCO1 (configuration not stated),n,n,x,n,n,83
CCC(CC)c1nnc(NC(=O)CCNC(=O)c2ccccc2Cl)s1,n,n,x,n,n,n
CCOC(=O)N1CCC(NCc2c(C(=O)N(C)Cc3ccccc3)nc3ccccn23)CC1,n,n,x,n,n,x
COc1ccccc1-n1c(=O)c2c3c(sc2n2c(SC)nnc12)CCC3,x,n,n,n,n,n
CC1=CC(C)(C)N(C(=O)C(C)N2C(=O)c3ccccc3C2=O)c2c(C)cc(C)cc21 (configuration not stated),n,n,18,28,n,n
Cc1ccc(S(=O)(=O)N(C)CC(=O)N2CCOCC2)cc1,n,n,n,n,n,n
Cn1c(N)c(C(=O)COC(=O)CCCc2c[nH]c3ccccc23)c(=O)n(C)c1=O,n,n,19.7,29.7,n,x
O=C(Nc1ccccc1N1CCN(c2ccc(F)cc2)CC1)c1ccccc1,n,n,29.2,49.0,n,n
O=c1c2nnn(Cc3ccccc3)c2ncn1C/C=C/c1ccccc1,n,n,n,n,n,x
NC(=O)c1ccccc1N/C=C/C(=O)c1ccc(Cl)cc1Cl,n,n,n,n,n,74
CCCCC(c1nnnn1C1CCCC1)N1CCN(C2CCCC2)CC1 (configuration not stated),n,n,45.9,30.9,n,n
Cc1ccc(NC(=O)c2cc([N+](=O)[O-])ccc2NCc2cccnc2)cc1Cl,n,39,n,n,n,n
CC(C)CSc1nsc(N)n1,n,n,n,n,n,86
Cc1ccc(N=C(NOCc2ccc(Cl)cc2Cl)c2nonc2N)c(C)c1,n,n,20.8,31.6,n,n
CS(=O)(=O)c1ccccc1-c1nnc(-c2ccc(Cl)cc2)o1,n,n,x,n,n,n
SMILES,Insulin prom up,NPY-Y1 PAM-ag,NPY Y2 blocker,NPY-Y1 antag,NPY-Y2 PAM-ag,Insulin prom inh
CCC(=O)N1CCN(c2ccccc2NC(=O)COc2cc(C)ccc2C(C)C)CC1,n,n,22.0,30.5,n,n
COC(=O)c1ccc(N2CCN(S(=O)(=O)c3ccc4ccccc4c3)CC2)c([N+](=O)[O-])c1,n,n,n,n,n,x
CCOc1cc(N2CCOCC2)c(OCC)cc1NC(=O)CN1C(=O)NC2(CCc3ccccc32)C1=O (configuration not stated),n,n,n,n,n,n
Cc1nc2nc(-c3ccc(Cl)cc3)[nH]n2c(=O)c1C,n,n,n,n,n,n
CCCCSc1ncnc2[nH]ncc12,n,n,x,x,n,x
COc1ccc(C(=O)CCC(C)(C)[N+](=O)[O-])cc1OC,n,n,x,n,n,n
C#CC(=O)N(c1cccc(OC)c1)C(C(=O)NC1CCCC1)c1cccs1 (configuration not stated),n,55,n,n,47,x
Cc1nnc(SCC(=O)NCC(=O)Nc2ccc(F)c(F)c2F)n1Cc1ccccc1,n,n,x,n,n,x
O=C(CSc1ccc(-c2cccs2)nn1)c1cccs1,n,n,x,n,n,n
CCCCNc1cc(C)nc(NCc2ccccc2)n1,u,n,29,31,n,x
NS(=O)(=O)c1ccc(CCNC(=O)C(=O)C2C(=O)Nc3ccccc32)cc1 (configuration not stated),n,n,x,x,n,x
COc1cc(CC(=O)Nc2cc(S(C)(=O)=O)ccc2Cl)cc(OC)c1OC,n,n,x,n,n,n
CC(=O)Nc1ccc(C(=O)Cn2c3[n+](c4c(F)c(F)ccc42)CCCCC3)cc1,n,n,x,n,n,x
COc1ccc(CNCCC(c2ccccc2)c2ccc3c(c2)OCO3)cc1 (configuration not stated),x,n,17.4,33.7,n,n
CCOC(=O)C1C(=O)NC(c2ccccc2)=NC1c1ccc(Br)cc1 (configuration not stated),n,n,x,n,n,n
Cc1ccc(C(=O)NC(=S)Nc2nc(-c3cccc([N+](=O)[O-])c3)cs2)c(Cl)c1,n,n,x,n,n,85.7
S=c1[nH]nc(C(c2ccccc2)C2CCCCC2)o1 (configuration not stated),n,n,x,x,n,x
CCN1CCCC1CNC(=O)C1c2cc(OC)c(OC)cc2C(=O)N(C)C1c1cccnc1 (configuration not stated),n,n,n,n,n,n
CCOC(=O)CNC(=O)c1cn(CC)c(=O)c2cc(OC)c(OC)cc12,n,n,n,n,n,x
NS(=O)(=O)c1ccc(N=Nc2c(O)ccc3ccccc23)cc1,n,n,x,n,n,x
CCCCC(=O)NC(Nc1nc(C2CC2)cs1)(C(=O)OCC)C(F)(F)F (configuration not stated),n,n,n,n,n,n
COc1ccc(NC(=O)CC2C(=O)N(c3ccc(F)cc3)C(=S)N2NC(=O)c2ccccc2)cc1 (configuration not stated),n,n,n,n,n,x
COc1ccc(C(C(=O)NC2CCCC2)N(Cc2ccccc2)C(=O)c2nsc(Cl)c2Cl)cc1 (configuration not stated),n,n,28,36,n,x
COCCCNC(=O)[C@H](CSCc1ccccc1)N1Cc2ccccc2C1=O,x,n,x,x,n,x
CC1CCCC(C)N1/N=C/C=C/c1ccccc1[N+](=O)[O-] (configuration not stated),n,n,x,n,n,x
SMILES,Insulin prom up,NPY-Y1 PAM-ag,NPY Y2 blocker,NPY-Y1 antag,NPY-Y2 PAM-ag,Insulin prom inh
CC(C)c1nc(-c2ccccc2)c(-c2ccccc2)[nH]1,n,n,n,n,n,87
Cc1cc(Cl)ccc1NC(=O)CSc1nnc(Cc2cccs2)n1Cc1ccco1,n,n,21,23,n,n
CCC(C)(C(=O)NC1CCCC1)N(Cc1cccs1)C(=O)c1ccc2c(c1)OCO2 (configuration not stated),n,n,18,27,n,n
Cc1cccc(C(=O)Nc2ccc(NC(=O)Cc3ccc(Cl)cc3)cc2)c1,n,n,n,n,n,n
Cn1c(Cn2c(=O)sc3ccccc32)nnc1SCC(=O)Nc1ccccc1F,n,n,n,n,n,x
CCCCn1c(CN(C)Cc2ccccc2)nc2c1c(=O)n(C)c(=O)n2C,n,n,n,n,n,71
COc1ccc(-c2nc3c(-c4ccc(F)cc4)cnn3cc2C)cc1F,n,n,x,n,n,x
